In ChEMBL document CHEMBL1146986, “Synthesis and SAR studies of very potent imidazopyridine antiprotozoal agents” (Bioorg Med Chem Lett, 2006):
pIC50: −log10 of the molar value. Activity calls are given as the source filed them. The rule behind the calls is not given here.

Experiments:
Eimeria acervulina [1] = test: Antiparasitic activity against Eimeria acervulina in chicken at 6.25 ppm in feed assessed as percent reduction in oocyst; type: functional; parameters: scale not given: the % may be the effect or the level left
In short: (§1)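 Seven-day in vivo anticoccidial model in chickens infected with E. tenella and E. acervulina. Compound is given orally in feed (ppm). Oocyst shedding from infected birds is quantified, and activity is graded by percent oocyst reduction.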

Eimeria tenella [2] = test: Antiparasitic activity against Eimeria tenella in chicken at 6.25 ppm in feed assessed as percent reduction in oocyst; type: functional; parameters: scale not given: the % may be the effect or the level left; in short: as §1
Salmonella typhimurium [3] = test: […] against Salmonella Typhimurium TA100 at 3000 ug/plate by Ames microbial mutagenesis assay; type: functional, organism-based; settings: Salmonella enterica subsp. enterica serovar Typhimurium
In short: (§2)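 Plate-incorporation reverse mutation test: about 10^8 bacterial cells in molten top agar are mixed with test article in DMSO and cofactor plus S9 fraction (50 µL/plate) from induced male Sprague–Dawley rats. Plated in triplicate and incubated 37 °C for 48 h. Revertant colonies are counted automatically, as mean ± standard deviation (n = 3). A twofold or greater increase over solvent control counts as positive.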

Salmonella typhimurium [4] = test: […] against Salmonella Typhimurium TA98 at 6000 ug/plate by Ames microbial mutagenesis assay; type: functional, organism-based; settings: Salmonella enterica subsp. enterica serovar Typhimurium; in short: as §2
Eimeria acervulina [5] = test: Antiparasitic activity against Eimeria acervulina in chicken at 12.5 ppm in feed assessed as percent reduction in oocyst; type: functional; parameters: scale not given: the % may be the effect or the level left
In short: (§3)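 Infected chickens given compound orally in feed (ppm), seven-day in vivo efficacy model; activity quantified from oocyst shedding and graded as percent oocyst reduction versus infection.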

Salmonella typhimurium [6] = test: […] against Salmonella Typhimurium TA100 at 6000 ug/plate by Ames microbial mutagenesis assay; type: functional, organism-based; settings: Salmonella enterica subsp. enterica serovar Typhimurium; in short: as §2
Eimeria tenella [7] = test: Antiparasitic activity against Eimeria tenella in chicken at 12.5 ppm in feed assessed as percent reduction in oocyst; type: functional; parameters: scale not given: the % may be the effect or the level left; in short: as §3
[8] = target: cGMP-dependent protein kinase (Eimeria tenella, UniProt Q8MMZ8); test: Inhibitory activity against PKG
Salmonella typhimurium [9] = test: […] against Salmonella Typhimurium TA98 at 3000 ug/plate by Ames microbial mutagenesis assay; type: functional, organism-based; settings: Salmonella enterica subsp. enterica serovar Typhimurium; in short: as §2
Eimeria tenella [10] = test: Antiparasitic activity against Eimeria tenella in chicken at 25 ppm in feed assessed as percent reduction in oocyst; type: functional; parameters: scale not given: the % may be the effect or the level left; in short: as §3
Eimeria acervulina [11] = test: Antiparasitic activity against Eimeria acervulina in chicken at 25 ppm in feed assessed as percent reduction in oocyst; type: functional; parameters: scale not given: the % may be the effect or the level left; in short: as §3

cGMP-dependent protein kinase, sequence (Q8MMZ8 whole entry): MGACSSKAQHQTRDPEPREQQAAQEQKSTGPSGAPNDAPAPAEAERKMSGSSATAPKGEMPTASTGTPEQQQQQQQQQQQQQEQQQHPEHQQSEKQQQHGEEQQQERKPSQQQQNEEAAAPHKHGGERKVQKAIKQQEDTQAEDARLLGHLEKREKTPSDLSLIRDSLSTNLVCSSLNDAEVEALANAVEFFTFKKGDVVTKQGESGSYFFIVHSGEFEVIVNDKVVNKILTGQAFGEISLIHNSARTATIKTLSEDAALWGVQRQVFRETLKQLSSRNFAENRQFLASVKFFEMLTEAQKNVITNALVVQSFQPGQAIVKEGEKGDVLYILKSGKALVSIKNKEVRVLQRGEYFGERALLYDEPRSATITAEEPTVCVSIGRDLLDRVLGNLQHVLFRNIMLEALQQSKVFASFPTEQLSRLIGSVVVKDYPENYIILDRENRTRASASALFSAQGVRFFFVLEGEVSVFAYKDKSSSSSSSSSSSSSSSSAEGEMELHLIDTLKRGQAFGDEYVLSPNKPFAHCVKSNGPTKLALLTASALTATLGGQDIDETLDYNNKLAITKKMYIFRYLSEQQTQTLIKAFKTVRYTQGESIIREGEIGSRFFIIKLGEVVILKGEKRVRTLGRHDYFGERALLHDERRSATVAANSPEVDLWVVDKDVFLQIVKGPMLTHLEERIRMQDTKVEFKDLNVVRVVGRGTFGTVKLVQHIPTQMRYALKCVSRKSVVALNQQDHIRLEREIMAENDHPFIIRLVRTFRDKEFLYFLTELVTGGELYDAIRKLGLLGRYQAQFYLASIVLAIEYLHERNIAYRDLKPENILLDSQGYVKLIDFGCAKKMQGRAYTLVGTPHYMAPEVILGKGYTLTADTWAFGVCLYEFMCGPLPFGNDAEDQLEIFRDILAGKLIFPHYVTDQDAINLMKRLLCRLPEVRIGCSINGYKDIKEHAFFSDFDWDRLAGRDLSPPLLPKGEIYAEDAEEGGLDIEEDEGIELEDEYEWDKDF

| SMILES | pIC50 [8] | Activity (Eimeria tenella [10]) | Activity (Eimeria acervulina [11]) | other results |
| --- | --- | --- | --- | --- |
| CN(C)Cc1ccn2c(-c3ccnc(N)n3)c(-c3ccc(F)cc3)nc2c1 | 9.96 | – | – | Activity (Eimeria acervulina [1]): 50%; Activity (Eimeria tenella [2]): 50%; Activity (Salmonella typhimurium [3]): Active; Activity (Salmonella typhimurium [4]): Active; Activity (Eimeria acervulina [5]): >=80%; Activity (Salmonella typhimurium [6]): Active; Activity (Eimeria tenella [7]): >=80%; Activity (Salmonella typhimurium [9]): Active |
| COc1nccc(-c2c(-c3ccc(F)cc3)nc3cc(CN(C)C)ccn23)n1 | 8.59 | <50% | <50% | – |
| Nc1nccc(-c2c(-c3ccc(F)cc3)nc3cc(Cl)ccn23)n1 | 8.57 | <50% | <50% | – |
| CNc1nccc(-c2c(-c3ccc(F)cc3)nc3cc(CN(C)C)ccn23)n1 | 9.77 | >=80% | >=80% | – |
| CN(C)Cc1ccn2c(-c3ccnc(N(C)C)n3)c(-c3ccc(F)cc3)nc2c1 | 8.60 | <50% | <50% | – |
| N#Cc1ccn2c(-c3ccnc(N)n3)c(-c3ccc(F)cc3)nc2c1 | 7.95 | <50% | <50% | – |
| NCc1ccn2c(-c3ccnc(N)n3)c(-c3ccc(F)cc3)nc2c1 | 9.74 | <50% | <50% | – |
| Nc1nccc(-c2c(-c3ccc(F)cc3)nc3cc(CO)ccn23)n1 | 8.57 | <50% | <50% | – |
| CN(C)Cc1ccn2c(-c3ccnc(NCC(C)(C)C)n3)c(-c3ccc(F)cc3)nc2c1 | 9.82 | – | – | Activity (Eimeria acervulina [5]): >=80%; Activity (Eimeria tenella [7]): >=80% |
| Nc1nccc(-c2c(-c3ccc(F)cc3)nc3cc(C4CCNCC4)ccn23)n1 | 10.30 | <50% | <50% | – |
| CN(C)Cc1ccn2c(-c3ccnc(NCc4ccccc4)n3)c(-c3ccc(F)cc3)nc2c1 | 10.09 | >=80% | >=80% | – |
| CN1CCC(c2ccn3c(-c4ccnc(N)n4)c(-c4ccc(F)cc4)nc3c2)CC1 | 10.40 | – | – | Activity (Eimeria acervulina [1]): >=80%; Activity (Eimeria tenella [2]): >=80%; Activity (Salmonella typhimurium [3]): Active; Activity (Salmonella typhimurium [4]): Active; Activity (Eimeria acervulina [5]): 50%; Activity (Salmonella typhimurium [6]): Active; Activity (Salmonella typhimurium [9]): Active |
| CNCc1ccn2c(-c3ccnc(N)n3)c(-c3ccc(F)cc3)nc2c1 | 9.82 | <50% | <50% | – |
| CCCNc1nccc(-c2c(-c3ccc(F)cc3)nc3cc(CN(C)C)ccn23)n1 | 9.89 | – | – | Activity (Eimeria acervulina [5]): >=80%; Activity (Eimeria tenella [7]): >=80% |
| CN(C)Cc1ccn2c(-c3ccncn3)c(-c3ccc(F)cc3)nc2c1 | 8.72 | <50% | <50% | – |
